Test results reported in ChEMBL document CHEMBL2203243, “Synthesis and biological evaluation of novel benzimidazole derivatives and their binding behavior with bovine serum albumin” (Eur J Med Chem, 2012).
Values after ≈ are worked out from the molar mass of the structure shown.

How the values were obtained:
[1] = test system: Staphylococcus aureus; assay: Antimicrobial activity against methicillin-resistant Staphylococcus aureus N315 by microbroth dilution method; assay type: functional
[2] = test system: Micrococcus luteus; assay: Antimicrobial activity against Micrococcus luteus ATCC 4698 by microbroth dilution method; assay type: functional
Summary of the method: (§1)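 Two-fold serial broth microdilution in 96-well microtest plates, run against four Gram-positive strains, five Gram-negative strains and two fungi.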

[3] = test system: Staphylococcus aureus; assay: Antimicrobial activity against Staphylococcus aureus ATCC 25923 by microbroth dilution method; assay type: functional; summary of the method: as §1
[4] = Lipophilicity, log P of the compound by UV-Vis spectrophotometric method based saturation shake flask assay; assay type: physicochemical; conditions: octanol/water
Summary of the method: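 Log P measured by the traditional saturation shake-flask partition, with compound quantified by UV-vis spectrophotometry.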

[5] = test system: Bacillus; assay: Antimicrobial activity against Bacillus proteus by microbroth dilution method; assay type: functional; summary of the method: as §1
[6] = test system: Bacillus subtilis; assay: Antimicrobial activity against Bacillus subtilis by microbroth dilution method; assay type: functional; summary of the method: as §1
[7] = test system: Shigella dysenteriae; assay: Antimicrobial activity against Shigella dysenteriae by microbroth dilution method; assay type: functional
[8] = test system: Escherichia coli; assay: Antimicrobial activity against Escherichia coli DH52 by microbroth dilution method; assay type: functional; summary of the method: as §1
[9] = Antimicrobial activity against Eberthella typhosa by microbroth dilution method; assay type: functional; summary of the method: as §1
[10] = test system: Candida albicans; assay: Antimicrobial activity against Candida albicans by microbroth dilution method; assay type: functional; summary of the method: as §1
[11] = test system: Pseudomonas aeruginosa; assay: Antimicrobial activity against Pseudomonas aeruginosa by microbroth dilution method; assay type: functional; summary of the method: as §1
[12] = test system: Candida; assay: Antimicrobial activity against Candida mycoderma by microbroth dilution method; assay type: functional; summary of the method: as §1

| SMILES | MIC [1] [µg/mL] | MIC [2] [µg/mL] | MIC [3] [µg/mL] | logP ([4]; read-out: logP) | MIC [5] [µg/mL] | MIC [6] [µg/mL] | MIC [7] [µg/mL] | MIC [8] [µg/mL] | MIC [9] [µg/mL] | MIC [10] [µg/mL] | MIC [11] [µg/mL] | MIC [12] [µg/mL] | logP [4] |
| --- | --- | --- | --- | --- | --- | --- | --- | --- | --- | --- | --- | --- | --- |
| ClCc1nc2ccccc2[nH]1 | > 512 | 512 (≈ 3070 µM) | > 512 | 1.44 | > 512 | > 512 | 512 (≈ 3070 µM) | 256 (≈ 1540 µM) | 512 (≈ 3070 µM) | 512 (≈ 3070 µM) | > 512 | > 512 |  |
| CCCCCCCCCCCCn1c(CNNC(=O)c2sc(C(=O)NNCc3nc4ccccc4n3CCCCCCCCCCCC)c(C)c2C)nc2ccccc21 | 8 (≈ 9.69 µM) | > 512 | 128 (≈ 155 µM) |  | > 512 | 512 (≈ 620 µM) | 16 (≈ 19.4 µM) | 128 (≈ 155 µM) | 256 (≈ 310 µM) | 256 (≈ 310 µM) | 128 (≈ 155 µM) | 64 (≈ 77.6 µM) | ND(Insoluble) |
| CCCCCCCCCCCCCCCCCCn1c(CNNC(=O)c2sc(C(=O)NNCc3nc4ccccc4n3CCCCCCCCCCCCCCCCCC)c(C)c2C)nc2ccccc21 | 512 (≈ 515 µM) | > 512 | 256 (≈ 258 µM) |  | > 512 | > 512 | 512 (≈ 515 µM) | 512 (≈ 515 µM) | 64 (≈ 64.4 µM) | > 512 | 512 (≈ 515 µM) | 256 (≈ 258 µM) | ND(Insoluble) |
| Cc1c(C(=O)NNCc2nc3ccccc3n2Cc2ccc(Cl)c(Cl)c2)sc(C(=O)NNCc2nc3ccccc3n2Cc2ccc(Cl)c(Cl)c2)c1C | > 512 | > 512 | 32 (≈ 39.7 µM) | 7.16 | > 512 | 512 (≈ 635 µM) | > 512 | 512 (≈ 635 µM) | > 512 | > 512 | > 512 | > 512 |  |
| Cc1c(C(=O)NNCc2nc3ccccc3n2Cc2ccc(F)cc2F)sc(C(=O)NNCc2nc3ccccc3n2Cc2ccc(F)cc2F)c1C | 128 (≈ 173 µM) | 256 (≈ 346 µM) | 64 (≈ 86.4 µM) | 4.96 | 128 (≈ 173 µM) | 256 (≈ 346 µM) | 256 (≈ 346 µM) | 128 (≈ 173 µM) | 128 (≈ 173 µM) | 64 (≈ 86.4 µM) | 128 (≈ 173 µM) | 256 (≈ 346 µM) |  |
| Cc1c(C(=O)NNCc2nc3ccccc3n2Cc2ccc(F)cc2)sc(C(=O)NNCc2nc3ccccc3n2Cc2ccc(F)cc2)c1C | 128 (≈ 182 µM) | 128 (≈ 182 µM) | 128 (≈ 182 µM) | 5.25 | 128 (≈ 182 µM) | 32 (≈ 45.4 µM) | 128 (≈ 182 µM) | 32 (≈ 45.4 µM) | 128 (≈ 182 µM) | 64 (≈ 90.8 µM) | 128 (≈ 182 µM) | 32 (≈ 45.4 µM) |  |
| Cc1c(C(=O)NNCc2nc3ccccc3n2Cc2ccc(Cl)cc2)sc(C(=O)NNCc2nc3ccccc3n2Cc2ccc(Cl)cc2)c1C | 32 (≈ 43.4 µM) | 16 (≈ 21.7 µM) | 32 (≈ 43.4 µM) | 6.19 | 32 (≈ 43.4 µM) | 32 (≈ 43.4 µM) | 32 (≈ 43.4 µM) | 8 (≈ 10.8 µM) | 16 (≈ 21.7 µM) | 16 (≈ 21.7 µM) | 32 (≈ 43.4 µM) | 32 (≈ 43.4 µM) |  |
| Cc1c(C(=O)NNCc2nc3ccccc3n2Cc2cccc(Cl)c2)sc(C(=O)NNCc2nc3ccccc3n2Cc2cccc(Cl)c2)c1C | 16 (≈ 21.7 µM) | 32 (≈ 43.4 µM) | 128 (≈ 174 µM) | 6.34 | 128 (≈ 174 µM) | 128 (≈ 174 µM) | 128 (≈ 174 µM) | 32 (≈ 43.4 µM) | 256 (≈ 347 µM) | 128 (≈ 174 µM) | 128 (≈ 174 µM) | 64 (≈ 86.8 µM) |  |
| Cc1c(C(=O)NNCc2nc3ccccc3n2Cc2ccccc2Cl)sc(C(=O)NNCc2nc3ccccc3n2Cc2ccccc2Cl)c1C | 16 (≈ 21.7 µM) | 16 (≈ 21.7 µM) | 32 (≈ 43.4 µM) | 6.25 | 16 (≈ 21.7 µM) | 32 (≈ 43.4 µM) | 32 (≈ 43.4 µM) | 32 (≈ 43.4 µM) | 128 (≈ 174 µM) | 32 (≈ 43.4 µM) | 64 (≈ 86.8 µM) | 128 (≈ 174 µM) |  |
| CCCn1c(CNNC(=O)c2sc(C(=O)NNCc3nc4ccccc4n3CCC)c(C)c2C)nc2ccccc21.Cl | 32 | 256 | 256 |  | 16 | 256 | 128 | 256 | 4 | 32 | 32 | 128 |  |
| CCCCCCCCCCn1c(CNNC(=O)c2sc(C(=O)NNCc3nc4ccccc4n3CCCCCCCCCC)c(C)c2C)nc2ccccc21.Cl | 2 | 8 | 2 |  | 2 | 2 | 8 | 4 | 4 | 8 | 16 | 4 |  |
